Experiment [1] addresses Aurora kinase C (Homo sapiens) (UniProt Q9UQB9). The experiment in a line: Inhibition of AURKC assessed as residual activity at 10 uM relative to control.
Experiment [2] deals with Mitogen-activated protein kinase 1 (Homo sapiens) (UniProt P28482). The experiment in a line: Inhibition of ERK2 assessed as residual activity at 10 uM relative to control.
For experiment [3], the target named is Myosin light chain kinase, smooth muscle (Homo sapiens) (UniProt Q15746). As to the kind of experiment: Inhibition of MYLK assessed as residual activity at 10 uM relative to control.
Experiment [4] addresses Atypical kinase COQ8B, mitochondrial (Homo sapiens) (UniProt Q96D53). As to the kind of experiment: Inhibition of ADCK4 assessed as residual activity at 10 uM relative to control.
For experiment [5], the system named is Receptor-type tyrosine-protein kinase FLT3 (Homo sapiens), P36888 [N841I]. The experiment in a line: Inhibition of FLT3 N841I mutant assessed as residual activity at 10 uM relative to control.
In experiment [6] the target is T1, Serine/threonine-protein kinase STK11 (Homo sapiens) (UniProt Q15831).
T1 sequence (whole entry): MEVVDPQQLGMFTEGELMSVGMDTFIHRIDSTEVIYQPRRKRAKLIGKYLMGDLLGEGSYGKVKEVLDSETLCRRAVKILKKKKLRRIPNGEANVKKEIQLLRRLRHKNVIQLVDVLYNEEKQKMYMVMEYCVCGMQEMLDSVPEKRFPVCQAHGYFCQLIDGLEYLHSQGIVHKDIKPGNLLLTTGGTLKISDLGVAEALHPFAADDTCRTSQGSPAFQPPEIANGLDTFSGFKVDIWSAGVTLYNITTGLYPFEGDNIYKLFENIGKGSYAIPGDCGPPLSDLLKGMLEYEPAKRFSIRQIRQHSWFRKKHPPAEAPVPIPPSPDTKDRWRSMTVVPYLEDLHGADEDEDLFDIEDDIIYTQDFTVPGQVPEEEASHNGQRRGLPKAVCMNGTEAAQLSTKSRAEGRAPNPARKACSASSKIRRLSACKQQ
The experiment in a line: Inhibition of LKB1 assessed as residual activity at 10 uM.

Experiment [7] has as its target Tyrosine-protein kinase CSK (Homo sapiens) (UniProt P41240). As to the kind of experiment: Inhibition of CSK assessed as residual activity at 1 uM. The method in brief: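 Radioactivity-based enzymatic assay against a panel of 131 kinases (Dundee profiling). Activity remaining was measured with compound present at the stated concentration.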
For experiment [8], the target named is Cyclin-dependent kinase 9 (Homo sapiens) (UniProt P50750). The experiment in a line: Inhibition of CDK9 assessed as residual activity at 10 uM relative to control.
In experiment [9] the target is Casein kinase I isoform epsilon (Homo sapiens) (UniProt P49674). As to the kind of experiment: Inhibition of CSNK1E assessed as residual activity at 10 uM relative to control. The method in brief:
(§1)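 Competition kinase-binding assay (KINOMEscan) across a non-redundant panel of 329 kinases beyond the radiometric panel; residual binding expressed relative to control.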

For experiment [10], the target named is Glycogen synthase kinase-3 beta (Homo sapiens) (UniProt P49841). The experiment in a line: Inhibition of GSK3b assessed as residual activity at 1 uM. The method in brief: (§2)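 Radioactivity-based enzymatic activity assay of the named kinase, run as part of a 131-kinase specificity panel at the National Centre for Protein Kinase Profiling (Dundee). Residual activity was read at the stated single inhibitor concentration.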
Sequence of Glycogen synthase kinase-3 beta (Homo sapiens) (P49841 whole entry, looked up): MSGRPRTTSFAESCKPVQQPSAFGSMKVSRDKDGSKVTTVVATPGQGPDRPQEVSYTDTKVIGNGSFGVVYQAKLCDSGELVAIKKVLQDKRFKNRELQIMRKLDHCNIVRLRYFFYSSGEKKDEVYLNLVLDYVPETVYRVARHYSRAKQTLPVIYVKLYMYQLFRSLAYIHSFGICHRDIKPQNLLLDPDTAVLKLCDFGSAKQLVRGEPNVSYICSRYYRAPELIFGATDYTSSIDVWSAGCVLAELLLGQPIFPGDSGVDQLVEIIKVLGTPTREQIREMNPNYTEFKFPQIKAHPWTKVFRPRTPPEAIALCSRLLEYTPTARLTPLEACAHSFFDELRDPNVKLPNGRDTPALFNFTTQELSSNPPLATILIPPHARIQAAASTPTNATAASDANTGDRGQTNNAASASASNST

Experiment [11] has as its target Mitogen-activated protein kinase 1 (Homo sapiens) (UniProt P28482). As to the kind of experiment: Inhibition of ERK2 assessed as residual activity at 1 uM. The method in brief: as §2
The target of experiment [12] is Cyclin-dependent kinase 11B (Homo sapiens) (UniProt P21127). The experiment in a line: Inhibition of CDC2L1 assessed as residual activity at 10 uM relative to control.
Sequence of Cyclin-dependent kinase 11B (Homo sapiens) (P21127 whole entry, the tested form may be a part): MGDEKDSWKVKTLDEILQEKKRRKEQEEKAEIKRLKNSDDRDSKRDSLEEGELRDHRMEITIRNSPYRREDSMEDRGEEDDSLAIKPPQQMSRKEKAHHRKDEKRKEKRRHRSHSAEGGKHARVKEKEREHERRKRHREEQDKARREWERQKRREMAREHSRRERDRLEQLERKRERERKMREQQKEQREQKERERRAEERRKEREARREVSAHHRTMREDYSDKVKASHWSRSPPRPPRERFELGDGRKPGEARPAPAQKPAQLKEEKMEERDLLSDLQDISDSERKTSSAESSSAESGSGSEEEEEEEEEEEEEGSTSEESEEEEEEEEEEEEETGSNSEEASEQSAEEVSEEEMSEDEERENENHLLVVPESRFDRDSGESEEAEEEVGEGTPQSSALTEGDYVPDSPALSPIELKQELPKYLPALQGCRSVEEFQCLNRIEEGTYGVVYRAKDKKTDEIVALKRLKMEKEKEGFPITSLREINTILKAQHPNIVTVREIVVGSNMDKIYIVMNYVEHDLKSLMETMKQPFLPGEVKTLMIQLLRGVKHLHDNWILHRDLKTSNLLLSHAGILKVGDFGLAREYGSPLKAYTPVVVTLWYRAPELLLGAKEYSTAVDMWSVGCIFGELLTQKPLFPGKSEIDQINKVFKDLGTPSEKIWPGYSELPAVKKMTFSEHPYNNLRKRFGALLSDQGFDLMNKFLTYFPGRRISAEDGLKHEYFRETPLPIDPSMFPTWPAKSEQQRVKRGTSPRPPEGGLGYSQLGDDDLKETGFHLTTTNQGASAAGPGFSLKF
Experiment [13] concerns the target Phosphatidylinositol 4-phosphate 3-kinase C2 domain-containing subunit beta (Homo sapiens) (UniProt O00750). The experiment in a line: Inhibition of PIK3C2B assessed as residual activity at 10 uM relative to control.
Experiment [14] has as its target MAP kinase-activated protein kinase 5 (Homo sapiens) (UniProt Q8IW41). As to the kind of experiment: Inhibition of PRAK assessed as residual activity at 10 uM.
The target of experiment [15] is T2, Ephrin type-B receptor 3 (Homo sapiens) (UniProt P54753).
T2 sequence (whole entry): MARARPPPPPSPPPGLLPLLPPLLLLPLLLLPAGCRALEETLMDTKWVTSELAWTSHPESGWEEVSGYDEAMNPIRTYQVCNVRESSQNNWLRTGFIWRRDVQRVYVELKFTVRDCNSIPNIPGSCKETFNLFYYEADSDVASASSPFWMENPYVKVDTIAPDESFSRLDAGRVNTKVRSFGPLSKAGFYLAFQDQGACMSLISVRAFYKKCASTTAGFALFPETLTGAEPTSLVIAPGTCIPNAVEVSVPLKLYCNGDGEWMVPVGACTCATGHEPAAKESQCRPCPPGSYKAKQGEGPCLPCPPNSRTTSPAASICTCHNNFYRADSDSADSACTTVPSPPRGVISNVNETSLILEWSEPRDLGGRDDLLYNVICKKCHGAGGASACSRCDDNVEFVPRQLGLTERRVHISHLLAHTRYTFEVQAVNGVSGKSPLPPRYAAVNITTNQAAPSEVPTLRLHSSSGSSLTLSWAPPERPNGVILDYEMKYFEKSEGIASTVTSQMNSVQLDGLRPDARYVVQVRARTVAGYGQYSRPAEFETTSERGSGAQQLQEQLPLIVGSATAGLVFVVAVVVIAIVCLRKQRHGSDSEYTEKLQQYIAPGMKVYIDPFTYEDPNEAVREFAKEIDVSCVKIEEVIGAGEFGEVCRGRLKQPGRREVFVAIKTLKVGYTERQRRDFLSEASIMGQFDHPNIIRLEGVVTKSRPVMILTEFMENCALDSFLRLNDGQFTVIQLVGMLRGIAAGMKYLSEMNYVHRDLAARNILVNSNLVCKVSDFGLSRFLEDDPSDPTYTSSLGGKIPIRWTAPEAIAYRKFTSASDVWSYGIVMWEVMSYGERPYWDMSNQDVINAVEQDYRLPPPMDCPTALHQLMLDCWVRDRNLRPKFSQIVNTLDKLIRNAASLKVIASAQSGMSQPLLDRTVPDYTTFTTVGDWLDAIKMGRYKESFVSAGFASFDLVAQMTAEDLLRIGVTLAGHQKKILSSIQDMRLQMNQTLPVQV
The experiment in a line: Inhibition of EPHB3 assessed as residual activity at 10 uM relative to control. In outline: as §1

SMILES strings stand for the structures.

Sequence of Mitogen-activated protein kinase 1 (Homo sapiens) (P28482 whole entry): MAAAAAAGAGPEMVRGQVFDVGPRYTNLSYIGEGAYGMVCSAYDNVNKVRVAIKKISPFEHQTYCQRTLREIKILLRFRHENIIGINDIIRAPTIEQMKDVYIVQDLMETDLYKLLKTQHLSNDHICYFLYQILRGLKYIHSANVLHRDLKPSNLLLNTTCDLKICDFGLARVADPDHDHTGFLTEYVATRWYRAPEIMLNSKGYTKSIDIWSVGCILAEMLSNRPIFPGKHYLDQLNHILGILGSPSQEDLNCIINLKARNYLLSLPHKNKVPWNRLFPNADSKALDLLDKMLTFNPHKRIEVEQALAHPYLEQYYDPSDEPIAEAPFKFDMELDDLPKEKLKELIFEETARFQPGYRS
Sequence of Tyrosine-protein kinase CSK (Homo sapiens) (P41240 2-450 limits assumed): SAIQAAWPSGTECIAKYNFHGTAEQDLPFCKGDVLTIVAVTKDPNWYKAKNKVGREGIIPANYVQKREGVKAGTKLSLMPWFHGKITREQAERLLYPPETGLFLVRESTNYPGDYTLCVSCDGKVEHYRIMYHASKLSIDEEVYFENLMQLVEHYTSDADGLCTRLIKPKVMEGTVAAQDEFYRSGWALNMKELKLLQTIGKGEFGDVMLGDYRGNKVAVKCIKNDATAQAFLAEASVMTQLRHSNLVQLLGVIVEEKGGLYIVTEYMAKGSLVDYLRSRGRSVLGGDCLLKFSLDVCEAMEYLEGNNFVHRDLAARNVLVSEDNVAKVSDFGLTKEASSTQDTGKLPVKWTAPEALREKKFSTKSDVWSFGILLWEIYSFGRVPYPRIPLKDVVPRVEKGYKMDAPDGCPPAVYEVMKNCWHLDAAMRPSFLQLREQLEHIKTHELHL
Sequence of Casein kinase I isoform epsilon (Homo sapiens) (P49674 whole entry, looked up, canonical isoform): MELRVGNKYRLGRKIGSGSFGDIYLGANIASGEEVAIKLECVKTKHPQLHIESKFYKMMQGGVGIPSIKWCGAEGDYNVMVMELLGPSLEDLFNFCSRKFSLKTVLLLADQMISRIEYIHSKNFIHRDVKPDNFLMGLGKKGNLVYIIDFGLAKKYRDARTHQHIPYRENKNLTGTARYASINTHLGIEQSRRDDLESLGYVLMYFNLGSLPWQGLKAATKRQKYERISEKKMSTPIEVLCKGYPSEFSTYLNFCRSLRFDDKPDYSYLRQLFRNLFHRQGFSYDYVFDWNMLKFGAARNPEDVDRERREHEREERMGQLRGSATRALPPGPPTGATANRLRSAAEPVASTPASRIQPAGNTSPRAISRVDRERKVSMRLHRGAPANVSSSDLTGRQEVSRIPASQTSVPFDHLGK
Sequence of MAP kinase-activated protein kinase 5 (Homo sapiens) (Q8IW41 whole entry): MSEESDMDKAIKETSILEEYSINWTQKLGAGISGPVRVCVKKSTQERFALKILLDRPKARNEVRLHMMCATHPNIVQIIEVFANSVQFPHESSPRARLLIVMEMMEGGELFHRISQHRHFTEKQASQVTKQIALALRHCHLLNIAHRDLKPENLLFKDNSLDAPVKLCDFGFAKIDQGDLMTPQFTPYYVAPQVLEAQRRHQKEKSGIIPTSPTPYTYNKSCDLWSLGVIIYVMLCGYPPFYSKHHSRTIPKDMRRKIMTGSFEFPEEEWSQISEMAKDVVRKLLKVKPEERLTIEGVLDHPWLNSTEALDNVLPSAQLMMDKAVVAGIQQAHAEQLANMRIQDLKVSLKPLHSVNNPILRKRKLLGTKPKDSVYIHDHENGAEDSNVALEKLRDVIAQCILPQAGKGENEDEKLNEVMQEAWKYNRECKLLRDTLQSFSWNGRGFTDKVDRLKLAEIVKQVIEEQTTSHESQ
Sequence of Aurora kinase C (Homo sapiens) (Q9UQB9 whole entry): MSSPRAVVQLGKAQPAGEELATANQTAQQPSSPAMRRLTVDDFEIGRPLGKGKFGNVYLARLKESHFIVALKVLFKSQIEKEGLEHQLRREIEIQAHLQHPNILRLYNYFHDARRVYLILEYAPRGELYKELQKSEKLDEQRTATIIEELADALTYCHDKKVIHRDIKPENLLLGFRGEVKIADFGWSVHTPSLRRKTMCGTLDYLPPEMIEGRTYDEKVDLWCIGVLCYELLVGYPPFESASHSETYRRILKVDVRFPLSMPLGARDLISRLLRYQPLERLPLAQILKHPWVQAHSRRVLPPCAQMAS
Sequence of Phosphatidylinositol 4-phosphate 3-kinase C2 domain-containing subunit beta (Homo sapiens) (O00750 whole entry, the tested form may be a part): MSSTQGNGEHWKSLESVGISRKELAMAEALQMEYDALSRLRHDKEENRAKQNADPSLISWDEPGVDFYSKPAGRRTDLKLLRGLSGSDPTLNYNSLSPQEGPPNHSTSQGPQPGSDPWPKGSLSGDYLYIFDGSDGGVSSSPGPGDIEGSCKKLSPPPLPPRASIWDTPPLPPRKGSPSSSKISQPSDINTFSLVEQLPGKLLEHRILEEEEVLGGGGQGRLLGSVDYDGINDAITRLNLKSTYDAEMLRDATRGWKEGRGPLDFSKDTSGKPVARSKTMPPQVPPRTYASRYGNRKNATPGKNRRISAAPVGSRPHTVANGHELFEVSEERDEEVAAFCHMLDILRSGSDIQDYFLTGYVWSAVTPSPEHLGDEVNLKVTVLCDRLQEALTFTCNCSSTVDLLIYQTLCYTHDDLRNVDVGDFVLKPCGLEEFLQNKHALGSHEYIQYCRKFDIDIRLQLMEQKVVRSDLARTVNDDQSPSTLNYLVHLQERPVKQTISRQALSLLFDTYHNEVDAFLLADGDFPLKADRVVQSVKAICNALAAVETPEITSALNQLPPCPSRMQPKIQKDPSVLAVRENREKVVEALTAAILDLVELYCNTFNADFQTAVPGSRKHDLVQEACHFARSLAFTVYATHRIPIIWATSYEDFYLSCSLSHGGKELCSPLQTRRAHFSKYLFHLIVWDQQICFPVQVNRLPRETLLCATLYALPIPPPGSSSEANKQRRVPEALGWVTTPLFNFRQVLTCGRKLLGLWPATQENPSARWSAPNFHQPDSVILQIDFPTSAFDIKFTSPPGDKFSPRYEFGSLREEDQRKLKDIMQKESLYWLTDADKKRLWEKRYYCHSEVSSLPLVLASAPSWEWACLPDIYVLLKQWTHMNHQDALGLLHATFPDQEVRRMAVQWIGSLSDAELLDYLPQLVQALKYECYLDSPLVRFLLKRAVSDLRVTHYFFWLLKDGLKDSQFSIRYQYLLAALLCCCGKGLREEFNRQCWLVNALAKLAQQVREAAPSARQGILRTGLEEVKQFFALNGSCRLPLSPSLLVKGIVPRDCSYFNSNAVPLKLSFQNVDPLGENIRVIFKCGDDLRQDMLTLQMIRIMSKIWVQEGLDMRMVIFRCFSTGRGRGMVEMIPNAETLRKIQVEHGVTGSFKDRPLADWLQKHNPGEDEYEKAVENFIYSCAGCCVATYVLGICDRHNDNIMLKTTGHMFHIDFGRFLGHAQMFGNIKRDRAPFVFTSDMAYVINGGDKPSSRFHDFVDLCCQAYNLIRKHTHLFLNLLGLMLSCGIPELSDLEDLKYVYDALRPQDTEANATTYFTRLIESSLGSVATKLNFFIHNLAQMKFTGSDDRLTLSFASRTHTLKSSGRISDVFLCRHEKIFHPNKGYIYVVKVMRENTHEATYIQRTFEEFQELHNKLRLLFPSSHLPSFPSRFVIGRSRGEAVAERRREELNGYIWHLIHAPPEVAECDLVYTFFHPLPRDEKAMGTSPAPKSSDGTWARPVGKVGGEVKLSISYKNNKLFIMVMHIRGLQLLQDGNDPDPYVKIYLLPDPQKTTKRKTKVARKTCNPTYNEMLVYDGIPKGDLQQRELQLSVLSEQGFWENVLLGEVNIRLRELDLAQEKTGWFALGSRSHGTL

Take `O=C(Nc1cccnc1)c1cc(-c2ccnc(F)c2)ccc1OCc1ccccc1`: the Activity in experiment [1] came out at 75%; in experiment [2], 44%; in [3], 27%; in experiment [4], 26%; in experiment [5] it was 30%; in experiment [6] it was 105%. Further, the Activity in experiment [7] turned out to be 104%; in [8], 57%; in experiment [9], 31%; in experiment [10] it was 119%; in experiment [11], 104%; in experiment [12] it was 67%. In addition, the Activity in experiment [13] worked out at 42%; in [14] it was 114%; in experiment [15], 67%.

The values above are taken from ChEMBL document CHEMBL2203081 (Bioorg Med Chem Lett, 2012).
